# Screening data from PubChem.
# Most compounds without a hit are left out; they make up all but 3.9% or so of the library.
# tim23-1 inh = inhibits growth of tim23-1 mutant yeast | S. cerevisiae tim23-1 growth, BacTiter-Glo luminescence, 24 h | inhibition, % at 20 µM | 1.3% of 330,000 active;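 active = growth inhibition of the mutant yeast at or above 50%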;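 also: temperature-sensitive mutant grown at 25 °C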
# TIM10 inh = growth inhibitors of TIM10 yeast strain; inhibition, % at 10 µM; 1.4% of 330,000 active; S. cerevisiae TIM10 strain growth, BacTiter-Glo luminescence, 24 h;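 active = inhibition of 40% or more at the single tested concentration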;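 also: wild-type TIM10 isogenic control strain grown at permissive 25 °C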
# XBP1 UPR activ = adaptive UPR (XBP1) activation | CHO-XBP1 luciferase reporter, IRE1-XBP1 UPR activation, luminescence; percent of tunicamycin response, DMSO as zero | activation, % at 20 µM | 0.33% of 330,000 active | AID 463104;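 active = versus positive control, 20 µM dose yields 30% or more activation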
#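 Material: CHO-XBP1 cells stably carrying IRE1-XBP1-driven luciferase reporter | Medium: F12 with 10% serum | Compound dosing: 20 µM single concentration, DMSO 1% | Incubation: Overnight seeding at 37 °C, 6 h compound treatment at 37 °C | Detection: Steady-Glo luminescence read | Read-out basis: % activation of reporter signal versus tunicamycin and DMSO controls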
# tim10-1 inh = tim10-1 yeast growth inhibition; S. cerevisiae tim10-1 ts strain growth, BacTiter-Glo, 24 h; inhibition, % at 20 µM; 2.2% of 330,000 active; AID 463190;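 active = inhibition of at least 40%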;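 also: mutant grown at 25 °C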
# UPR CHOP act = activators of apoptotic arm of unfolded protein response (CHOP). CHO-CHOP luciferase reporter, UPR activation, luminescence; percent of tunicamycin response over DMSO baseline. activation, % at 10 µM. 0.34% of 330,000 active. AID 449763;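 active = at 10 µM dose, activation of 40% or more, normalized to positive control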
#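 Material: CHO-CHOP cells, stable luciferase reporter of PERK-eIF2a-CHOP signalling; quantity: 500 reporter cells seeded per well; buffer or medium: F12 medium containing 10% fetal bovine serum; compound: one dose, 10 µM in 0.5% DMSO; incubation: 6 h compound treatment, 37 °C; measured by: Steady-Glo luciferase luminescence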
# CHOP UPR conf = confirmation of apoptotic unfolded protein response (CHOP) activators | activation, % at 10 µM | 64% of 1,000 active | shares compounds with UPR CHOP act | CHO-CHOP cells, CHOP-luciferase reporter luminescence; percent of tunicamycin response, DMSO as zero | AID 463112; in the data active = activation above about 33%
# Hits are given with their value; n = inactive; x = not tested or not shown.
SMILES,tim23-1 inh,TIM10 inh,XBP1 UPR activ,tim10-1 inh,UPR CHOP act,CHOP UPR conf
Cc1ccc(-c2nc3ccccc3[nH]2)cc1NC(=O)c1ccc2c(c1)OCO2,n,n,n,n,n,x
Cc1ccc(-n2nc(-c3ccco3)cc2C(=O)O)cc1,n,n,n,n,n,x
CC(C)c1nnc(NC(=O)c2nc(S(=O)(=O)Cc3ccc(F)cc3)ncc2Cl)s1,n,n,n,n,80.4,n
O=C(CSC1=Nc2ccccc2C2CC=NN12)Nc1ccc(F)cc1Cl (configuration not stated),n,n,n,n,n,x
Cc1c(C#N)c(NC(=O)CCl)n(Cc2cccs2)c1C,n,n,n,n,86.8,71.4
CCCn1c(=O)c(C(=O)Nc2ccccc2C(=O)OC)c(O)c2ccccc21,n,n,n,n,n,x
O=C(O)Cn1c(O)c(C2=c3ccccc3=NC2=O)sc1=O,n,n,n,n,n,x
CSc1ccccc1NC(=O)CN(C)C(C)C(=O)NCc1ccc2c(c1)OCO2 (configuration not stated),n,n,n,n,n,x
Cc1[nH]c2c(C)cccc2c1CCNC(=O)c1ccc2c(c1[N+](=O)[O-])C(=O)c1ccccc1C2=O,n,n,n,n,47.7,39.9
CCC(C)Nc1nc(-c2ccccn2)nc2ccccc12 (configuration not stated),n,n,n,n,46.5,n
c1ccc(CNc2nc(-c3ccccn3)nc3ccccc23)cc1,n,n,n,n,40.2,n
COc1ccc(C2C3=C(CC(C)(C)CC3=O)Oc3ncn(Cc4ccco4)c(=N)c32)cc1 (configuration not stated),n,n,n,n,43.6,n
COCc1c(C(=O)NCCOc2ccc(Cl)cc2)oc2ccccc12,n,n,n,n,n,x
Cc1ccc2nc(-c3ccco3)c(Nc3ccccc3)n2c1,n,n,n,n,n,x
Cc1c(C#N)c(NC(=O)CCl)n(Cc2ccc(F)cc2)c1C,n,n,n,n,65.2,73.6
Oc1ccc(/C=N/Nc2ccnc3cc(Cl)ccc23)cc1O,n,n,n,n,192.7,150.7
COc1ccc(NC(=O)N2CCCC(c3nc(-c4ccc(OC)cc4)no3)C2)cc1 (configuration not stated),n,n,n,n,n,x
CN1CCN(CCC(=O)N2c3ccccc3Sc3ccc(C(F)(F)F)cc32)CC1,n,n,n,n,n,x
O=C(N/N=C/c1cccc2cccnc12)c1ccccc1O,n,n,n,n,347.0,559.3
COC(=O)c1c(NC(=O)C(Cl)Cl)sc2c1C(C(=O)OC)CC2 (configuration not stated),n,n,n,n,44.7,n
COC(=O)c1c(NC(=O)C(C)(C)C)sc2c1C(C(=O)OC)CC2 (configuration not stated),n,n,n,n,n,x
O=C(c1cccs1)N1CCN(S(=O)(=O)c2cccc(Cl)c2Cl)CC1,n,n,n,n,n,x
Cc1cc(C(=O)CCl)c(C)n1-c1cccc([N+](=O)[O-])c1,n,n,n,n,174.5,n
Nc1ccc(N(CCO)CCO)cc1,n,n,n,n,n,x
O=C1/C(=C\c2ccc(-c3ccccc3[N+](=O)[O-])o2)C(c2ccccc2)=NN1c1ccccc1,n,n,n,n,n,x
SMILES,tim23-1 inh,TIM10 inh,XBP1 UPR activ,tim10-1 inh,UPR CHOP act,CHOP UPR conf
Cc1ccc(CS(=O)(=O)c2ncc(Cl)c(C(=O)Nc3nnc(C(C)C)s3)n2)cc1,n,n,n,n,91.5,38.1
C1=CC2=NC34CCCCC3CC3=C(CCCC3)N4C2=CC1=NC1CCCCC1 (configuration not stated),n,n,n,n,48.5,n
Cc1cccc(N2CCN(C(=O)c3ccc4nc(N5CCCCC5)sc4c3)CC2)c1C,n,n,n,n,n,x
Brc1ccccc1CN1CCN(Cc2c[nH]c3ccccc23)CC1,n,n,n,n,41.5,153.4
C=CCN1C=C/C(=C\C=C(C#N)C#N)c2ccccc21,n,n,n,n,n,x
COc1ccc(S(=O)(=O)NCC(=O)NCc2cc(=O)n(C)c(=O)n2C)cc1C,n,n,n,n,n,x
Cc1ccc(NCC(=O)N=Nc2c(O)[nH]c3ccc([N+](=O)[O-])cc23)cc1,n,n,n,n,n,x
CC1CCC(n2c(=S)[nH]c3ccccc3c2=O)CC1 (configuration not stated),n,n,n,n,n,x
COc1cc(CNc2ccc3[nH]c(=O)[nH]c3c2)cc(Br)c1OCc1ccc(F)cc1,n,n,n,n,67.3,n
Cc1cccc(CS(=O)(=O)c2ncc(Cl)c(C(=O)Nc3nnc(C(C)C)s3)n2)c1,n,n,n,n,105.2,n
Cc1c(C#N)c(NC(=O)CCl)n(Cc2ccccc2)c1C,n,n,n,n,112.9,56.6
CCOc1cc(C=C(C(=O)OC)C(=O)OC)ccc1OCc1ccc([N+](=O)[O-])cc1,n,n,n,n,220.4,242.0
Cc1[nH]c2ccccc2c1/C=N/Nc1nc2ccccc2[nH]1,n,n,n,n,87.1,n
COc1ccc(N=C2S/C(=C\c3ccc(N4CCOCC4)o3)C(=O)N2CCc2c[nH]c3ccccc23)cc1,n,n,n,n,138.6,72.5
c1ccc(-c2noc(CSc3nnc(Cc4cccs4)n3-c3ccccc3)n2)cc1,n,n,n,n,n,x
Cc1cc(NC(=O)c2ccc(Cl)cc2)ccc1NC(=O)c1ccccc1Cl,n,n,n,n,n,x
Fc1ccc(NC(=S)Nc2nccs2)cc1,n,n,n,n,75.2,80.3
O=c1[nH]c2cc3c(cc2cc1C(c1nnnn1Cc1ccccc1)N1CCCc2ccccc21)OCO3 (configuration not stated),n,n,n,n,265.0,n
CN1CCC(NC(=S)NC2CC2)CC1,n,n,n,n,87.5,n
Cc1ccc(CN(C)C(=O)COC(=O)CSc2cc(C)c3ccccc3n2)cc1,n,n,n,n,n,x
CCCCN([C@H](CO)C(C)C)S(=O)(=O)c1ccccc1Br,n,n,n,n,n,x
CCn1ccc(C(=O)Nc2ccsc2C(=O)OC)n1,n,n,n,n,n,x
NC(=O)Nc1ccc(C(=O)OCC(=O)Nc2ccc([N+](=O)[O-])cc2C(F)(F)F)cc1,n,n,n,n,n,x
CSc1nnc(NC(=O)c2nc(S(=O)(=O)Cc3cccc(C)c3)ncc2Cl)s1,n,n,n,n,55.1,74.9
CC(=O)N/C(=C\c1ccccc1)C(=O)OCC(=O)N(C)C1CCS(=O)(=O)C1 (configuration not stated),n,n,n,n,n,x
Cc1nc(Nc2ccc(C(=O)O)cc2)sc1-c1ccccc1,n,n,n,n,n,x
